pEC50: −log10 of the molar value. Activity calls are given as the source filed them. No cut-off for these calls is given here.
What was measured:
Hepatitis C virus = assay: Antiviral activity against HCV infected in human HuH7 cells assessed as reduction in replicon RNA levels incubated for 5 days by RT-PCR assay; assay type: functional, organism-based, Hepacivirus hominis; settings: Huh-7, 120 h
In short: (§1)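 Huh-7 clone B cells carrying HCV replicon RNA, seeded at 3000 cells/well; compounds added in dose response in triplicate right after seeding. Incubated 5 days at 37 °C, 5% CO₂. Total RNA extracted; replicon RNA and rRNA internal control co-amplified by one-step multiplex real-time RT-PCR. Antiviral effect taken as ΔCt versus no-drug control; cytotoxicity read from rRNA reduction.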

CCRF-CEM = assay: (§2) Cytotoxicity against human CEM cells assessed as reduction in cell viability incubated for 5 days by Cell-titer 96 aqueous one solution cell proliferation assay; assay type: cell-based; settings: ccrf-cem, 120 h
[1] = Cytotoxicity against human HuH7 cells assessed as reduction in rRNA levels incubated for 5 days by RT-PCR assay; assay type: cell-based, Huh-7; settings: for CC50: huh-7, 120 h; in short: as §1
PBMC = assay: (§3) Cytotoxicity against human PBMC assessed as reduction in cell viability incubated for 5 days by Cell-titer 96 aqueous one solution cell proliferation assay; assay type: cell-based; settings: pbmc, 120 h
Vero = assay: (§4) Cytotoxicity against African green monkey Vero cells assessed as reduction in cell viability incubated for 5 days by Cell-titer 96 aqueous one solution cell proliferation assay; assay type: cell-based; settings: chlorocebus sabaeus, vero, 120 h
[2] = (§5) Drug level in human HuH7 cells treated with 50 uM Isopropyl 3-(2-(((S)-(((2R,3S,4R,5R)-5-(2,6-Diamino-9H-purin-9-yl)-3,4-dihydroxy-4-methyltetrahydrofuran-2-yl)methoxy)-(((S)-1-isopropoxy-1-oxopropan-2-yl)amino)phosphoryl)oxy)-phenyl)propanoate 15c(Sp) and Isopropyl 3-(2-(((R)-(((2R,3S,4R,5R)-5-(2,6-Diamino-9H-purin-9-yl)-3,4-dihydroxy-4-methyltetrahydrofuran-2-yl)methoxy)(((S)-1-isopropoxy-1-oxopropan-2-yl)amino)phosphoryl)oxy)phenyl)propanoate assessed as compound formation incubated for 4 hrs at 37 degC by LC-MS/MS method; assay type: ADME, cell-based; settings: huh-7, 4 h
In short: (§6)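 Huh-7 cells seeded at 1 × 10⁶ per well and exposed to 50 μM compound after attachment, 4 h at 37 °C. Cells washed twice with ice-cold PBS, then extracted overnight at −20 °C in 70% methanol containing 20 nM ddATP. Supernatants were dried and analysed by LC–MS/MS for parent nucleoside and its mono-, di- and triphosphates (pmol/10⁶ cells).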

[3] = Drug level in human HuH7 cells treated with 50 uM beta-D-2,6-diaminopurine nucleoside assessed as compound formation incubated for 4 hrs at 37 degC by LC-MS/MS method; assay type: ADME, cell-based; settings: huh-7, 4 h; in short: as §6
Hepacivirus hominis [4] = assay: Inhibition of HCV C-terminal His-tagged NS5Bdelta21 enzyme assessed as reduction in NS5B-mediated RNA polymerization using [32P]-GpG primer, RNA template and rNTP nucleotide mix incubated for 120 mins by PAGE method
In short: (§7)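 Purified NS5BΔ21 (C-terminal His tag), 1 μM, at 30 °C with 1 μM 20-mer RNA template and 1 μM ³²P-GpG primer. Buffer was 40 mM Tris pH 7.5, 6 mM NaCl, 2 mM MgCl₂. Started with 10 μM NTP mix, 1 μM competing NTP and triphosphate inhibitor at 0–100 μM. Products run on 20% denaturing PAGE and quantified; IC₅₀ calculated.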

Hepatocyte [5] = assay: as §5, with “primary hepatocytes” for “HuH7 cells”; assay type: ADME, cell-based
In short: (§8)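 Freshly plated primary human hepatocytes seeded at 1 × 10⁶ per well and acclimated overnight, then given 50 μM compound for 4 h at 37 °C. After two ice-cold PBS washes, extraction ran overnight at −20 °C in 70% methanol with 20 nM ddATP. Dried extracts went to LC–MS/MS for intracellular metabolites, as three replicates from one plate, ±SD.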

Hepatocyte [6] = assay: Drug level in human primary hepatocytes treated with 50 uM Ethyl 3-(2-(((R)-(((2R,3R,4R,5R)-5-(2,6-Diamino-9H-purin-9-yl)-3,4-dihydroxy-4-methyltetrahydrofuran-2-yl)methoxy)(((S)-1-ethoxy-1-oxopropan-2-yl)amino)phosphoryl)oxy)phenyl)-propanoate assessed as compound formation incubated for 4 hrs at 37 degC by LC-MS/MS method; assay type: ADME, cell-based; in short: as §8
[7] = Drug level in human HuH7 cells treated with 50 uM Ethyl 3-(2-(((R)-(((2R,3R,4R,5R)-5-(2,6-Diamino-9H-purin-9-yl)-3,4-dihydroxy-4-methyltetrahydrofuran-2-yl)methoxy)(((S)-1-ethoxy-1-oxopropan-2-yl)amino)phosphoryl)oxy)phenyl)-propanoate assessed as compound formation incubated for 4 hrs at 37 degC by LC-MS/MS method; assay type: ADME, cell-based; settings: huh-7, 4 h; in short: as §6
Hepacivirus hominis [8] = assay: Inhibition of HCV C-terminal His-tagged NS5Bdelta21 enzyme assessed as induction of pausing at sites of GMP incorporation during NS5B-mediated RNA polymerization using [32P]-GpG primer, RNA template and rNTP nucleotide mix incubated for 120 mins by PAGE method
In short: as §7, with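 “μM. Stopped at 120 min with EDTA/formamide.” for “μM.”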

Hepatocyte [9] = assay: Drug level in human primary hepatocytes treated with 50 uM beta-D-2,6-diaminopurine nucleoside assessed as compound formation incubated for 4 hrs at 37 degC by LC-MS/MS method; assay type: ADME, cell-based; in short: as §8
[10] = as §4; assay type: cell-based; settings: chlorocebus sabaeus, Vero cells
[11] = as §2; assay type: cell-based, CCRF-CEM; settings: CEM cells (CCRF-CEM)
[12] = as §3; assay type: cell-based; settings: PBMC
HepG2 [13] = assay: Mitochondrial toxicity in human HepG2 cells assessed as effect on mitochondrial cytochrome c oxidase subunit 2 DNA level incubated for 14 days by real-time PCR method; assay type: cell-based; settings: hepg2, 336 h
In short: (§9)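 HepG2 cells in DMEM with 4.5 g/L glucose and 10% heat-inactivated FBS, seeded at 5000 cells/well on collagen; compounds added 1 day later at final 1–50 μM. Medium and compound renewed every 3–4 days for 14 days; duplicates in two independent experiments. COXII mtDNA and nuclear β-actin DNA measured by real-time PCR, normalised to untreated control; IC₅₀ calculated.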

HepG2 [14] = assay: Mitochondrial toxicity in human HepG2 cells assessed as effect on nuclear beta-actin DNA level incubated for 14 days by real-time PCR method; assay type: cell-based; settings: hepg2, 336 h; in short: as §9
HepG2 [15] = assay: Mitochondrial toxicity in human HepG2 cells assessed as induction of lactic acid levels at 10 uM incubated for 14 days; assay type: cell-based; settings: hepg2, 336 h
In short: (§10)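 After 14 days of HepG2 exposure to compound (same culture regimen as the mtDNA assay), lactic acid in culture supernatant quantified with a D-/L-lactic acid kit by absorbance. Results expressed as % lactic acid over % nuclear DNA (β-actin control); mean of triplicates from a single plate.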

HepG2 [16] = assay: Mitochondrial toxicity in human HepG2 cells assessed as induction of lactic acid levels at 1 uM incubated for 14 days; assay type: cell-based; settings: hepg2, 336 h; in short: as §10
HepG2 [17] = assay: Mitochondrial toxicity in human HepG2 cells assessed as induction of lactic acid levels at 50 uM incubated for 14 days; assay type: cell-based; settings: hepg2, 336 h; in short: as §10
HepG2 [18] = assay: Toxicity in human HepG2 cells assessed as increase in cell death at 10 uM; assay type: cell-based; settings: hepg2, 10 µM

| SMILES | pEC50 (Hepatitis C virus) | EC90 (Hepatitis C virus) | CC50 (CCRF-CEM) | CC50 [1] | CC50 (PBMC) | CC50 (Vero) | also measured |
| --- | --- | --- | --- | --- | --- | --- | --- |
| CC(C)OC(=O)CCc1ccccc1O[P@@](=O)(N[C@@H](C)C(=O)OC(C)C)OC[C@H]1O[C@@H](n2cnc3c(N)nc(N)nc32)[C@](C)(O)[C@H]1O | 6.00 | 2.7 µM | > 100 µM | > 10 µM |  |  |  |
| CC(C)OC(=O)CCc1ccccc1O[P@](=O)(N[C@@H](C)C(=O)OC(C)C)OC[C@H]1O[C@@H](n2cnc3c(N)nc(N)nc32)[C@](C)(O)[C@H]1O | 6.05 | 2.8 µM | 40 µM |  | > 100 µM |  |  |
| CCOC(=O)CCc1ccccc1O[P@@](=O)(N[C@@H](C)C(=O)OC(C)C)OC[C@H]1O[C@@H](n2cnc3c(N)nc(N)nc32)[C@](C)(O)[C@H]1O | 5.62 | 8.2 µM |  |  |  | > 100 µM |  |
| CCOC(=O)CCc1ccccc1OP(=O)(N[C@@H](C)C(=O)OCC)OC[C@H]1O[C@@H](n2cnc3c(N)nc(N)nc32)[C@]2(C)OC(=O)O[C@@H]12 (stereo partly drawn) | 5.55 | 8.5 µM | > 100 µM | > 10 µM | > 100 µM | > 100 µM |  |
| CCOC(=O)CCc1ccccc1OP(=O)(N[C@@H](C)C(=O)OC(C)C)OC[C@H]1O[C@@H](n2cnc3c(N)nc(N)nc32)[C@](C)(O)[C@H]1O (stereo partly drawn) | 5.66 | 9 µM |  |  |  |  |  |
| CCOC(=O)[C@H](C)N[P@](=O)(OC[C@H]1O[C@@H](n2cnc3c(N)nc(N)nc32)[C@](C)(O)[C@H]1O)Oc1ccccc1CCC(=O)OC(C)C | 5.04 | 26 µM |  | > 10 µM |  |  |  |
| CCOC(=O)[C@H](C)NP(=O)(OC[C@H]1O[C@@H](n2cnc3c(N)nc(N)nc32)[C@](C)(O)[C@H]1O)Oc1ccccc1CCC(=O)OC(C)C (stereo partly drawn) | 5.77 | 8 µM |  |  |  | > 100 µM |  |
| CCOC(=O)CCc1ccccc1OP(=O)(N[C@@H](C)C(=O)OCC)OC[C@H]1O[C@@H](n2cnc3c(N)nc(N)nc32)[C@](C)(O)[C@H]1O (mixture of isomers) | 5.64 | 7.3 µM | > 100 µM | > 10 µM |  |  |  |
| C[C@@]1(O)[C@H](O)[C@@H](COP(=O)(O)OP(=O)(O)OP(=O)(O)O)O[C@H]1n1cnc2c(=O)[nH]c(N)nc21 [INX-09114] |  |  |  |  |  |  | Drug metabolism [2]: metabolite_detected; Drug metabolism [3]: metabolite_detected; inhibition (Hepacivirus hominis [4]): Dose-dependent effect; Drug metabolism (Hepatocyte [5]): metabolite_detected; Drug metabolism (Hepatocyte [6]): metabolite_detected; Drug metabolism [7]: metabolite_detected; inhibition (Hepacivirus hominis [8]): Active; Drug metabolism (Hepatocyte [9]): metabolite_detected |
| CCOC(=O)CCc1ccccc1O[P@](=O)(N[C@@H](C)C(=O)OCC)OC[C@H]1O[C@@H](n2cnc3c(N)nc(N)nc32)[C@](C)(O)[C@H]1O | 5.57 | 8.7 µM |  |  | > 100 µM |  |  |
| CCOC(=O)[C@H](C)N[P@@](=O)(OC[C@H]1O[C@@H](n2cnc3c(N)nc(N)nc32)[C@](C)(O)[C@H]1O)Oc1ccccc1CCC(=O)OC(C)C | 5.85 | 6.9 µM | > 100 µM |  | > 100 µM |  |  |
| CCOC(=O)CCc1ccccc1OP(=O)(OC[C@H]1O[C@@H](n2cnc3c(N)nc(N)nc32)[C@](C)(O)[C@@H]1O)Oc1ccccc1CCC(=O)OCC | < 5.00 | > 10 µM |  |  |  |  | CC50 at 120 h [10]: 90 µM; CC50 at 120 h [11]: 25 µM; CC50 at 120 h [12]: 64 µM; CC50 at 120 h ([1]; HuH7 cells): > 10 µM |
| Nc1ccn([C@@H]2CS[C@H](CO)O2)c(=O)n1 [LAMIVUDINE] |  |  |  |  |  |  | CC50 (HepG2 [13]): > 10 µM; CC50 (HepG2 [14]): > 10 µM; Activity (HepG2 [15]): 91% |
| C[C@@]1(O)[C@H](O)[C@@H](CO)O[C@H]1n1cnc2c(N)nc(N)nc21 | 5.27 | > 10 µM | > 100 µM | > 33 µM | > 100 µM | > 100 µM | CC50 (HepG2 [13]): > 50 µM; CC50 (HepG2 [14]): > 50 µM; Activity (HepG2 [16]): 110%; Activity (HepG2 [17]): 110%; Activity (HepG2 [15]): 170% |
| CCOC(=O)[C@H](C)NP(=O)(OC[C@H]1O[C@@H](n2cnc3c(N)nc(N)nc32)[C@](C)(O)[C@@H]1O)Oc1ccccc1 (stereo partly drawn) | 6.05 | 4 µM | > 100 µM | > 10 µM | > 100 µM | > 100 µM | CC50 (HepG2 [13]): > 50 µM; CC50 (HepG2 [14]): > 50 µM; Activity (HepG2 [16]): 100%; Activity (HepG2 [17]): 90%; Activity (HepG2 [15]): 140% |
| CCOC(=O)CCc1ccccc1O[P@](=O)(N[C@@H](C)C(=O)OC(C)C)OC[C@H]1O[C@@H](n2cnc3c(N)nc(N)nc32)[C@](C)(O)[C@H]1O | 5.33 | 9.7 µM | > 100 µM | > 10 µM | > 100 µM |  |  |
| COc1nc(N)nc2c1ncn2[C@@H]1O[C@H](COP(=O)(N[C@@H](C)C(=O)OCC(C)(C)C)Oc2cccc3ccccc23)[C@@H](O)[C@@]1(C)O (stereo partly drawn) [BMS-986094] | 7.70 | 0.04 µM | 8.7 µM | 0.8 µM | 4.7 µM | 14 µM | CC50 (HepG2 [13]): 4.7 µM; CC50 (HepG2 [14]): < 1 µM; Activity (HepG2 [18]): Toxic; Activity (HepG2 [16]): 190% |
| Nc1ccn([C@H]2CC[C@@H](CO)O2)c(=O)n1 [ZALCITABINE] |  |  |  |  |  |  | CC50 (HepG2 [13]): < 10 µM; CC50 (HepG2 [14]): < 10 µM; Activity (HepG2 [15]): 220% |

— ChEMBL document CHEMBL3421565, “β-D-2'-C-Methyl-2,6-diaminopurine Ribonucleoside Phosphoramidates are Potent and Selective Inhibitors of Hepatitis C Virus (HCV) and Are Bioconverted Intracellularly to Bioactive 2,6-Diaminopurine and Guanosine 5'-Triphosphate Forms” (J Med Chem, 2015)
